From ChEMBL document CHEMBL4342493, “Design and Optimization of 3'-(Imidazo[1,2-a]pyrazin-3-yl)-[1,1'-biphenyl]-3-carboxamides as Selective DDR1 Inhibitors” (ACS Med Chem Lett, 2020)

Legend:
[1] = target: Mast/stem cell growth factor receptor Kit (Homo sapiens, UniProt P10721); experiment: Inhibition of human recombinant His-tagged c-Kit cytoplasmic domain (544 to 976 residues) expressed in baculovirus expression system using Ser/Thr 6 peptide as substrate after 1 hr in presence of 300 uM ATP by FRET based Z'-LYTE assay
Mast/stem cell growth factor receptor Kit, sequence (P10721 whole entry, the tested form may be a part): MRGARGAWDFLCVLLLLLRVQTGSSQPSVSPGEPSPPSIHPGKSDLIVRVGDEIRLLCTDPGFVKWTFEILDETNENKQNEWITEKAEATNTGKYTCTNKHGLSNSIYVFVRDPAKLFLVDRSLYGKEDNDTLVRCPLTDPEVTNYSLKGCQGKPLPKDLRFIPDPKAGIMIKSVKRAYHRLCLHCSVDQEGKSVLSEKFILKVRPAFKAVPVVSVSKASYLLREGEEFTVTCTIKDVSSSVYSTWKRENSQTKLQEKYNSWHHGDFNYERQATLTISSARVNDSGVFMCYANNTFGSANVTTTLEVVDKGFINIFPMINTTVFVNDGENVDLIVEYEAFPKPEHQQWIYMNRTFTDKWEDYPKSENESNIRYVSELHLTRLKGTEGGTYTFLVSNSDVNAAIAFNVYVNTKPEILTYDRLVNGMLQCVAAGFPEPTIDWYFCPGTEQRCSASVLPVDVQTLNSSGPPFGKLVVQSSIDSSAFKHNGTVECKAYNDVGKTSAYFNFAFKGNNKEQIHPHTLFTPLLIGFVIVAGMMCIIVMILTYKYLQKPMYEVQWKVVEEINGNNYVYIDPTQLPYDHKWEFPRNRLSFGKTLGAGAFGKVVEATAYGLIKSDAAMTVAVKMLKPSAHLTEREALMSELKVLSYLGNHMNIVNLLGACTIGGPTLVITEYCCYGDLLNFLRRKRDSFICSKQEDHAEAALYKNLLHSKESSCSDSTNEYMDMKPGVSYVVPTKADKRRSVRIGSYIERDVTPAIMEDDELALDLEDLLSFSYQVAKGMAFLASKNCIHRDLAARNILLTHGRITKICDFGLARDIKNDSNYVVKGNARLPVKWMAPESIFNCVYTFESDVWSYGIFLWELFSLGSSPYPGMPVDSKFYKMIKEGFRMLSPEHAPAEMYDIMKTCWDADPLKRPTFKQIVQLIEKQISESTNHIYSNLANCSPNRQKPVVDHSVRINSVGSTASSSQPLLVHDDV

Bcr/Abl fusion protein = Bcr/Abl fusion protein (Homo sapiens, UniProt P00519); experiment: Inhibition of human recombinant full length His-tagged Bcr-Abl expressed in baculovirus expression system using tyrosine-2 peptide as substrate after 1 hr in presence of […] ATP by FRET based Z'-LYTE assay
Bcr/Abl fusion protein, sequence (P00519 whole entry, the tested form may be a part): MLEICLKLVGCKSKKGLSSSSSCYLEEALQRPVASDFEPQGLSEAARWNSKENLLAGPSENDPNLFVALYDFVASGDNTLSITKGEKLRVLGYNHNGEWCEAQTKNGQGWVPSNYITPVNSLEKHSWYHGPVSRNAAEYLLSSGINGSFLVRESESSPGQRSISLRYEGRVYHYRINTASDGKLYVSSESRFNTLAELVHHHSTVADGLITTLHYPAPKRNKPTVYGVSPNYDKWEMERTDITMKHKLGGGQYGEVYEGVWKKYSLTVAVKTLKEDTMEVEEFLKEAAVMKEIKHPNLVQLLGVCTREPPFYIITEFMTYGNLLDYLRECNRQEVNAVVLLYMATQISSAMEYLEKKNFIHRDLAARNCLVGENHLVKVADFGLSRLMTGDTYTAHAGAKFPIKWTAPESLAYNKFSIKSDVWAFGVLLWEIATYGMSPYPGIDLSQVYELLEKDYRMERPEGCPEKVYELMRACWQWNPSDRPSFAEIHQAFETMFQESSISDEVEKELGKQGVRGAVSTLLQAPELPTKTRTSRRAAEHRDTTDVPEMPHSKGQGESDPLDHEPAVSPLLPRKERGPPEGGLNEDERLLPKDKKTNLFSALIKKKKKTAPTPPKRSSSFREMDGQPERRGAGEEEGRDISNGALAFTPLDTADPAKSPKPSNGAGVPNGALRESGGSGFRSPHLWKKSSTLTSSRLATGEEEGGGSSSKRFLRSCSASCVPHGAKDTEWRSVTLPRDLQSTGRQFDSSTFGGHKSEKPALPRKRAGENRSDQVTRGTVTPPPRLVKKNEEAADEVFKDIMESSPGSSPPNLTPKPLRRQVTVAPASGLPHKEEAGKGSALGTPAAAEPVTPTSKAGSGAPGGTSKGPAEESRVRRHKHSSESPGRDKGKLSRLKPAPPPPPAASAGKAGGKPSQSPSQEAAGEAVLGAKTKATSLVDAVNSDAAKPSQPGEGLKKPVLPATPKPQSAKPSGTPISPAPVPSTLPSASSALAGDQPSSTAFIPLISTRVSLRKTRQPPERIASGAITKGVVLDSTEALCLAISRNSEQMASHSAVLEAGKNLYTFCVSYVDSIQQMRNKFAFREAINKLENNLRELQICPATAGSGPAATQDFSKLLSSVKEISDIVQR
Bcr/Abl fusion protein, sequence (P11274 whole entry, further chain, the tested form may be a part): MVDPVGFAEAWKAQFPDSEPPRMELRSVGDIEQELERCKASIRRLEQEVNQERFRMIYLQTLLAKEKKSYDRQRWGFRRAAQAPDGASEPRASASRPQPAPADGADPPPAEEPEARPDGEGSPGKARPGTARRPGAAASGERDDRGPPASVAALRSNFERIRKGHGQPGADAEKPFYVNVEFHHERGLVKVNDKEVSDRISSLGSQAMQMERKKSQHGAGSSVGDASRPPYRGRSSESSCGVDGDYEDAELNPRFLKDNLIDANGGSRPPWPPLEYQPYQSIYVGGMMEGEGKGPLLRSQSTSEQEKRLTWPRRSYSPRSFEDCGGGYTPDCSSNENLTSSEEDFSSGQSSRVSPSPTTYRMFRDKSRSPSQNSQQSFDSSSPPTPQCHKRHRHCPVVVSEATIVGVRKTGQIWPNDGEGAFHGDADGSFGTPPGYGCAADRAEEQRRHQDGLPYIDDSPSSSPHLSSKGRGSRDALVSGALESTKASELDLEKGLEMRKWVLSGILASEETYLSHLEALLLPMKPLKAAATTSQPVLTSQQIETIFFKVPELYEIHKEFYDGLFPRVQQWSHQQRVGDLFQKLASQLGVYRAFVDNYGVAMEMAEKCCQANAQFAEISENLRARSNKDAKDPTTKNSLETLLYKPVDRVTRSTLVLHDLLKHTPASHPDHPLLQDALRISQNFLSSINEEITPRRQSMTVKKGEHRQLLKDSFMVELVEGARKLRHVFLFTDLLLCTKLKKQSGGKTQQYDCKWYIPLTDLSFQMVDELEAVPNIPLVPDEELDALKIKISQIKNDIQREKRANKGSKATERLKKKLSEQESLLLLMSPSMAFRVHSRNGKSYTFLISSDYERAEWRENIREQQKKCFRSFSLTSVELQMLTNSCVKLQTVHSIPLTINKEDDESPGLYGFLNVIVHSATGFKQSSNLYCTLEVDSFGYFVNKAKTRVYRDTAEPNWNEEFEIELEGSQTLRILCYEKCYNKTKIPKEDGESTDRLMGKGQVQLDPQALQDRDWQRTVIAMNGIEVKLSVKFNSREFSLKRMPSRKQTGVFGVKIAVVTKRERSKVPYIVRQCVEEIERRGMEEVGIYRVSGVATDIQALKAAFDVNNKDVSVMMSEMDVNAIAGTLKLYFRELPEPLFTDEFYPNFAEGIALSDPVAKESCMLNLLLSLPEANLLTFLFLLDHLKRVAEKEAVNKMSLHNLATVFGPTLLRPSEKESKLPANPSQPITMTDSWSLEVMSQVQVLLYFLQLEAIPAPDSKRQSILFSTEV
How it was run: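 FRET-based Z′-Lyte kinase assay for Bcr-Abl; IC50 values are means of three independent experiments, variations <20%.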

[2] = target: T1, Discoidin domain-containing receptor 2 (Homo sapiens, UniProt Q16832); experiment: Inhibition of recombinant human GST-tagged DDR2 cytoplasmic domain (427 to 855 residues) expressed in baculovirus expression system using Fluorescein-poly GAT as substrate incubated for 1 hr in presence of ATP by LanthaScreen Eu kinase assay
T1 sequence (Q16832 whole entry): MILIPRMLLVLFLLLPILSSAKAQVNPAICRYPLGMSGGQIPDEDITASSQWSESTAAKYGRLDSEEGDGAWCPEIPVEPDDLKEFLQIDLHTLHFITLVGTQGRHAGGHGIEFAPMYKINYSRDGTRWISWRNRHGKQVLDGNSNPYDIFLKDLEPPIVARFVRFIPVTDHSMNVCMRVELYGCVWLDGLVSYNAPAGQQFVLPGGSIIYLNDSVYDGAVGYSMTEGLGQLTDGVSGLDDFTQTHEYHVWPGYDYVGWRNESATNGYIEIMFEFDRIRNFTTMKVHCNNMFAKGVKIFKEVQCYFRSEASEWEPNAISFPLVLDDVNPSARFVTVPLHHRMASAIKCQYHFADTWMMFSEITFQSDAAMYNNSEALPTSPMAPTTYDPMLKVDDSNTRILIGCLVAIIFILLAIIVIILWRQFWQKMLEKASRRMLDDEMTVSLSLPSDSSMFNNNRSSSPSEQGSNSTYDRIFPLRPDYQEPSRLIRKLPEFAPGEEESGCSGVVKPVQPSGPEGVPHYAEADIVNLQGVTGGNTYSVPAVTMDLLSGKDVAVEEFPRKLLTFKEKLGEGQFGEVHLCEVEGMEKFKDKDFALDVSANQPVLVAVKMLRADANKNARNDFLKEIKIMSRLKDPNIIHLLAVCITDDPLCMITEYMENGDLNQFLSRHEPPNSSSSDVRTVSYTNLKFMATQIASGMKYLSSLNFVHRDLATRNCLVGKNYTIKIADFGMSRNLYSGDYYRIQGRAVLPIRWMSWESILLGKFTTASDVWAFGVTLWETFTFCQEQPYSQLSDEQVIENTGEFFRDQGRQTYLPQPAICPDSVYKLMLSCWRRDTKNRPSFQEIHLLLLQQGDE
How it was run: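 LanthaScreen Eu kinase assay for DDR2; IC50 values are means of three independent experiments, variations <20%.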

[3] = target: Epithelial discoidin domain-containing receptor 1 (Homo sapiens, UniProt Q08345); experiment: Inhibition of recombinant human GST-tagged DDR1 catalytic domain (440 to 876 residues) expressed in baculovirus expression system using Fluorescein-poly GAT as substrate incubated for 1 hr in presence of ATP by LanthaScreen Eu kinase assay
Epithelial discoidin domain-containing receptor 1, sequence (Q08345 whole entry, the tested form may be a part): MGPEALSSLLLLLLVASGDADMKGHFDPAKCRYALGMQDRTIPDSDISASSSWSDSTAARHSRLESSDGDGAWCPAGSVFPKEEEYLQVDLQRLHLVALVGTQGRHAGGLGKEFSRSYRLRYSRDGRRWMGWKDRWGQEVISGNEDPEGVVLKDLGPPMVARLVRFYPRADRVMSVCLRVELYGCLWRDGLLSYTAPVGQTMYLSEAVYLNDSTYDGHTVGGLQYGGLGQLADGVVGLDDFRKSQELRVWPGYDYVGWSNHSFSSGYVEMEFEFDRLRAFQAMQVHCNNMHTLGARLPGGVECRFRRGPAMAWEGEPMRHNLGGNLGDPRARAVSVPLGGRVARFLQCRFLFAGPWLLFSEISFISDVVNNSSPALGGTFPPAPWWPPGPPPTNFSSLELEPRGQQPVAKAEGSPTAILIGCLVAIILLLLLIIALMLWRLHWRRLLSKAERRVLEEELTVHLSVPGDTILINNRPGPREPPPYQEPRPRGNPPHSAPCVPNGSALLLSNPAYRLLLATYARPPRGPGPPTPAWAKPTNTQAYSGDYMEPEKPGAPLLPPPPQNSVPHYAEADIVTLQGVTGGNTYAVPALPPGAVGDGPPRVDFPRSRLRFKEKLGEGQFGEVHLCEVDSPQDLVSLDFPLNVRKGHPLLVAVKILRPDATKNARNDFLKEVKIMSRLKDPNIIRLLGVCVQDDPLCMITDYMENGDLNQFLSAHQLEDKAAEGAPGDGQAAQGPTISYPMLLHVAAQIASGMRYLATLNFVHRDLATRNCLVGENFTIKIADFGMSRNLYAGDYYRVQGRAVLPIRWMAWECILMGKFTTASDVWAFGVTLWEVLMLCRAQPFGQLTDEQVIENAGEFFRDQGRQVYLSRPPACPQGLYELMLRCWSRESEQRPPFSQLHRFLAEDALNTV

SMILES | IC50 [1] | IC50 (Bcr/Abl fusion protein) | IC50 [2] | IC50 [3]
CCc1ccc(C(=O)Nc2cccc(C(F)(F)F)c2)cc1-c1cc(Cl)cc(-c2cnc3cnccn23)c1 | 8410 nM | > 10000 nM | 1080 nM | 21.3 nM
CCc1ccc(C(=O)Nc2cccc(CN3CCN(C)CC3)c2)cc1-c1cccc(-c2cnc3cnccn23)c1 | 4930 nM | 989 nM | > 10000 nM | 357 nM
CCc1ccc(C(=O)Nc2cc(C(F)(F)F)ccc2F)cc1-c1cc(C)cc(-c2cnc3cnccn23)c1 | > 10000 nM | > 10000 nM | > 5000 nM | 36.5 nM
CCc1ccc(C(=O)Nc2cccc(C(F)(F)F)c2)cc1-c1cccc(-c2cnc3cnccn23)c1 | 2920 nM | 2220 nM | 725 nM | 10.4 nM
CCc1cc(-c2cc(C(=O)Nc3cccc(C(F)(F)F)c3)ccc2CC)cc(-c2cnc3cnccn23)c1 | > 10000 nM | > 10000 nM | 3230 nM | 42.3 nM
CCc1ccc(C(=O)Nc2cccc(C(F)(F)F)c2)cc1-c1cc(-c2cnc3cnccn23)ccc1C | > 10000 nM | 1450 nM | 610 nM | 63.7 nM
CCc1ccc(C(=O)Nc2ccccc2)cc1-c1cccc(-c2cnc3cnccn23)c1 | 8990 nM | 5120 nM | > 10000 nM | 4850 nM
CCc1ccc(C(=O)Nc2cccc(C(F)(F)F)c2)cc1-c1cc(C#N)cc(-c2cnc3cnccn23)c1 | 3720 nM | 5640 nM | 947 nM | 15.6 nM
CCc1ccc(C(=O)Nc2cccc(C(F)(F)F)c2)cc1-c1cc(F)cc(-c2cnc3cnccn23)c1 | 6590 nM | 5340 nM | 1330 nM | 30.3 nM
CCc1ccc(C(=O)Nc2cccc(C(F)(F)F)c2)cc1-c1cc(OC)cc(-c2cnc3cnccn23)c1 | 4990 nM | 3700 nM | 1020 nM | 16.5 nM
CCc1ccc(C(=O)Nc2ccc(F)c(C(F)(F)F)c2)cc1-c1cc(C)cc(-c2cnc3cnccn23)c1 | > 10000 nM | > 10000 nM | > 5000 nM | 55.6 nM
CCc1ccc(C(=O)Nc2cccc(C(F)(F)F)c2)cc1-c1cc(-c2cnc3cnccn23)cc(C(C)(C)C)c1 | > 10000 nM | > 10000 nM | > 10000 nM | 92 nM
CCc1ccc(C(=O)Nc2cccc(C(F)(F)F)c2)cc1-c1cc(-c2cnc3cnccn23)cc(C(C)C)c1 | > 10000 nM | > 10000 nM | 2630 nM | 66.9 nM
CC(C)c1ccc(C(=O)Nc2cccc(C(F)(F)F)c2)cc1-c1cccc(-c2cnc3cnccn23)c1 | 1690 nM | > 10000 nM | > 10000 nM | 1260 nM
CCc1ccc(C(=O)Nc2cc(CN3CCN(C)CC3)cc(C(F)(F)F)c2)cc1-c1cccc(-c2cnc3cnccn23)c1 | 620 nM | 437 nM | 66.1 nM | 8.7 to 9.6 nM
CCc1ccc(C(=O)Nc2cccc(C(F)(F)F)c2)cc1-c1cc(C)cc(-c2cnc3cnccn23)c1 | > 10000 nM | > 10000 nM | 1730 nM | 22.5 nM
CCc1ccc(C(=O)Nc2cc(CN3CCN(C)CC3)cc(C(F)(F)F)c2)cc1C#Cc1cnc2ccnn2c1 | > 10000 nM | – | – | –
CCc1ccc(C(=O)Nc2ccccc2C(F)(F)F)cc1-c1cccc(-c2cnc3cnccn23)c1 | > 10000 nM | > 10000 nM | > 10000 nM | 4880 nM
CCc1ccc(C(=O)Nc2cccc(C(F)(F)F)c2)cc1-c1ccc(C)c(-c2cnc3cnccn23)c1 | > 10000 nM | > 10000 nM | > 10000 nM | 108 nM
CCc1ccc(C(=O)Nc2cccc(C(F)(F)F)c2)cc1-c1cccc(-c2cnc3cnccn23)c1C | 5980 nM | 1810 nM | 663 nM | 30.1 nM
CCc1ccc(C(=O)Nc2cc(CN3CCN(C)CC3)cc(C(F)(F)F)c2)cc1-c1cccc(-c2cnc3ccnn3c2)c1 | > 10000 nM | > 10000 nM | 197 nM | 359 nM
CCc1ccc(C(=O)Nc2ccc(C(F)(F)F)cc2)cc1-c1cccc(-c2cnc3cnccn23)c1 | 3980 nM | 4990 nM | > 10000 nM | 1300 nM
CCc1ccc(C(=O)Nc2cccc(C(F)(F)F)c2F)cc1-c1cc(C)cc(-c2cnc3cnccn23)c1 | > 10000 nM | > 10000 nM | > 5000 nM | 73.8 nM
Cc1ccc(C(=O)Nc2cccc(C(F)(F)F)c2)cc1-c1cccc(-c2cnc3cnccn23)c1 | 72.4 nM | 237 nM | 135 nM | 9.2 nM
